Test results published in PMC4793151 (Cell host & microbe, 2016).

Experiments:
[1] = test system: H. pylori clinical isolates; experiment: RIA of Le^b binding of clinical isolates preincubated with DTT; format: cell-based; details: Helicobacter pylori, read-out: EC50, DTT-susceptibility of Le^b-binding
[2] = molecular target: T1, BabA CBD of Alaskan strain A730 (Helicobacter pylori, UniProt O52269); experiment: Monovalent binding affinity; details: for Kd: A730
T1 sequence (O52269 45-480): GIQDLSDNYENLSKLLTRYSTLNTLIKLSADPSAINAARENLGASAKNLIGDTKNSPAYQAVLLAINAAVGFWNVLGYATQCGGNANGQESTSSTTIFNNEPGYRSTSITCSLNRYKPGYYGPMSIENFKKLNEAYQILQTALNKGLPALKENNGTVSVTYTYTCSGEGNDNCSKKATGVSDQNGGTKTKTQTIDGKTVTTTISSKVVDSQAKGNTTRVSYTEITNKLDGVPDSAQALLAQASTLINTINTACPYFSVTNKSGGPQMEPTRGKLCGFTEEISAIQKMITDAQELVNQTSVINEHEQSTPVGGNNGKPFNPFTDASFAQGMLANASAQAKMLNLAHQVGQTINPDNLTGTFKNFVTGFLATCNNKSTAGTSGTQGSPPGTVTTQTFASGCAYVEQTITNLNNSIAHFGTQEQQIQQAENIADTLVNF
In short: (§1)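 BabA adhesin domain isoforms from strains A730 and P436, plus the strain 17875 reference domain, were expressed recombinantly in E. coli as outer-membrane- or periplasm-targeted proteins and purified by His-tag affinity. In vitro binding was measured by isothermal titration calorimetry: injection heats were integrated into a normalized binding isotherm.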

BabA^AD;DL1-S831 [3] = experiment: ITC of BabA^AD; format: binding, Helicobacter pylori
H. pylori = H. pylori infection of Le^b-expressing transgenic mice; format: in vivo; details: 2 week, 40 mg/day/animal in drinking water
[4] = molecular target: T2, BabA^AD CL2 disulfide bond (Helicobacter pylori, UniProt O52269); experiment: Quantitative MS of tryptic digests: CL2 disulfide reduction; format: biochemical
T2 sequence (O52269 45-480): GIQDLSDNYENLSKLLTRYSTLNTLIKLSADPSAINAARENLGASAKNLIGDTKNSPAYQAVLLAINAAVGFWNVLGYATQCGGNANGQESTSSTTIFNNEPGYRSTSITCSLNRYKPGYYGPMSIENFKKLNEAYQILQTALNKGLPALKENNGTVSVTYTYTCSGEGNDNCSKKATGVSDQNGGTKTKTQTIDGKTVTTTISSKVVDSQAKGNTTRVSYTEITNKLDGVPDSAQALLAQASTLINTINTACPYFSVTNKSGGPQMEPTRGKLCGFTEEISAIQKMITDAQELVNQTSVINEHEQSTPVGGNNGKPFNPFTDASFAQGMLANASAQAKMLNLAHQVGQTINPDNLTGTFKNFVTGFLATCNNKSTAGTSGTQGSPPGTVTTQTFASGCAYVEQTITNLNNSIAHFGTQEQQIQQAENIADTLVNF

[5] = test system: FITC labeled H. pylori strain 17875/Leb; experiment: In vitro inhibition of H. pylori adherence to human gastric mucosa sections; format: cell-based, Helicobacter pylori
In short: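 FITC-labeled bacterial suspensions were mixed with N-acetylcysteine dilutions in SIA blocking buffer (0, 10, 20, 100 mg/mL) and incubated 1 hr at 37°C. They were then applied to human gastric mucosa tissue sections for 2 hr. Unbound cells were removed with PBS-Tween, and adherent bacteria were quantified digitally by microscopy relative to bacteria without NAC.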

[6] = test system: human gastric mucosa sections; experiment: Pretreatment of gastric sections; format: cell-based; details: up to 200 mg/mL NAC
In short: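 Human gastric mucosa sections were preincubated with N-acetylcysteine in SIA blocking buffer (0, 10, 20, 100, 200 mg/mL) for 2 hr at room temperature, then washed three times in PBS-Tween. FITC-labeled H. pylori 17875/Leb was applied for 2 hr and unbound cells were washed off with PBS-Tween. Bacterial binding was quantified digitally by microscopy.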

[7] = test system: H. pylori strain 17875/Leb; experiment: RIA of 125I-labeled Le^b binding to bacterial cells exposed to reducing agent; format: cell-based, Helicobacter pylori; details: 20 mg/mL NAC
[8] = test system: FITC labeled H. pylori strain 17875/Leb; experiment: In vitro detachment of adherent H. pylori from human gastric mucosa sections; format: cell-based, Helicobacter pylori
In short: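 Human gastric mucosa tissue sections were first given FITC-labeled bacteria with no NAC for 2 hr, then washed in PBS-Tween. Bound bacteria were then exposed to N-acetylcysteine dilutions in SIA blocking buffer (10, 20, 100, 200 mg/mL) for 1 hr at 37°C. Slides were washed again in PBS-Tween and remaining adherent bacteria were quantified digitally by microscopy.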

[9] = test system: BabA CBD of Peruvian strain P436; experiment: Monovalent binding affinity; design: species or system Helicobacter pylori; details: P436 versus 17875 BabA
In short: as §1

BabA = details: ref Borén et al., 1993; cited from earlier work
full-length BabA = molecular target: T3, full-length BabA (Helicobacter pylori, UniProt O52269); experiment: SPR of full-length BabA on Le^b-coated chip; format: binding
T3 sequence (O52269 21-741): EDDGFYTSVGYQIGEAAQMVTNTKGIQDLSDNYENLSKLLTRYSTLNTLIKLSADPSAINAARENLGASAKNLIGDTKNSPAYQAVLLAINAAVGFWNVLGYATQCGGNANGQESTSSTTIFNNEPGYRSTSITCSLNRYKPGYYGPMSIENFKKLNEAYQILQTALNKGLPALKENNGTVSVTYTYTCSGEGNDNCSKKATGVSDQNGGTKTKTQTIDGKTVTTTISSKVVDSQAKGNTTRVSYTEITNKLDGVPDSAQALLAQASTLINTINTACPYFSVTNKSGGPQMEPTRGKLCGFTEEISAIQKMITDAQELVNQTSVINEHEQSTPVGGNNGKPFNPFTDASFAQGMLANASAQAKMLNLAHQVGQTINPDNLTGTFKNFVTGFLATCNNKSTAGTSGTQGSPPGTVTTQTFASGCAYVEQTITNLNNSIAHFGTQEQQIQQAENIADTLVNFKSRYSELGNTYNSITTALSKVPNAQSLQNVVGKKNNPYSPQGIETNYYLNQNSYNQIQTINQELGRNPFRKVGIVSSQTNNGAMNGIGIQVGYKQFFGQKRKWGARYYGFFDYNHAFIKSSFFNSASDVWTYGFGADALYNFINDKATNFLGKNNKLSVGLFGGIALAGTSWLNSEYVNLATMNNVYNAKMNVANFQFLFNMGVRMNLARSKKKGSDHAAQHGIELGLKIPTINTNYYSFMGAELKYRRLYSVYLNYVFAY
In short: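 Surface plasmon resonance on a chip carrying immobilized Leb. Full-length BabA was flowed over it at 500, 250, 125, 62.5, 31.3 and 15.7 nM. Raw sensorgrams were fitted to binding curves to derive Kd, the association rate constant ka and the dissociation rate constant kd, each reported with a ± spread.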

BabA^AD;DL1-S831 [10] = experiment: SPR competition of BabA^AD; format: binding, Helicobacter pylori; details: 2-fold dilution series from 5 mM to 1 μM
[11] = molecular target: T4, strain 17875 BabA adhesin domain (BabA^AD), residues 25-460 (Helicobacter pylori strain 17875, strain); experiment: crystal structure
T4 chain: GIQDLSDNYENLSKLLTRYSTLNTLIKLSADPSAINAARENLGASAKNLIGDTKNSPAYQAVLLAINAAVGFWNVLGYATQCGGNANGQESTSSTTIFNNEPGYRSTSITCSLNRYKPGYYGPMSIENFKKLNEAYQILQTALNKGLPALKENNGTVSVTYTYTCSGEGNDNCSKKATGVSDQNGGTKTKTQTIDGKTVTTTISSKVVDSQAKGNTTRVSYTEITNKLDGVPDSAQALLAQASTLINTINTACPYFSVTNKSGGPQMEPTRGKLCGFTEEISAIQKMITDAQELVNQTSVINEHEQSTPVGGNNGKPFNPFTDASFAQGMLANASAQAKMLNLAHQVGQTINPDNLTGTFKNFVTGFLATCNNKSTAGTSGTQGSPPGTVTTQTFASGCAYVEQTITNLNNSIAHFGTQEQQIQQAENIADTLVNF

## O[C@@H](CS)[C@@H](O)CS (racemic) [DTT, dithiothreitol]
[1]
  EC50: 2000 to 10000 µM

## CC(=O)N[C@H]1[C@@H](O[C@H]2[C@@H](O)[C@@H](CO)O[C@@H](O[C@H]3[C@H](O)[C@@H](CO)O[C@@H](O[C@H]4[C@@H](O)[C@@H](CO)O[C@@H](O[C@H]5[C@H](O)[C@@H](O)C(O)O[C@@H]5CO)[C@@H]4O)[C@@H]3NC(C)=O)[C@@H]2O[C@@H]2O[C@@H](C)[C@@H](O)[C@@H](O)[C@@H]2O)O[C@H](CO)[C@H](O)[C@@H]1O (stereo partly shown) [A6-1, A type 1 hexasaccharide]
[2]
  Kd: 305 µM

## CC(=O)N[C@H]1[C@H](O[C@H]2[C@@H](O)[C@@H](CO)O[C@@H](O[C@H]3[C@H](O)[C@@H](O)C(O)O[C@@H]3CO)[C@@H]2O)O[C@H](CO)[C@@H](O[C@@H]2O[C@@H](C)[C@@H](O)[C@@H](O)[C@@H]2O)[C@@H]1O[C@@H]1O[C@H](CO)[C@H](O)[C@H](O[C@H]2O[C@H](CO)[C@H](O)[C@H](O)[C@H]2O)[C@H]1O[C@@H]1O[C@@H](C)[C@@H](O)[C@@H](O)[C@@H]1O (stereo partly shown) [BLe^b7]
[2]
  Kd: 93 µM
BabA^AD;DL1-S831 [3]; titration
  ITC binding: no binding heat signal

## CC(=O)N[C@@H](CS)C(=O)O [NAC, N-acetyl-L-cysteine]
H. pylori
  fold lower neutrophil recruitment to the gastric mucosa: 13 fold
  fold reduction in H. pylori epithelial adherence: 2 fold
[4]
  EC50: 55100 µM
[5]; 10 mg/mL NAC preincubation
  adherent bacteria: 14%
[5]; 20 mg/mL NAC preincubation
  adherent bacteria: less than 5%
[5]; 20 mg/mL NAC, bacteria preincubated
  inhibition of bacterial adherence: almost eliminated
[5]; Helicobacter pylori, read-out: inhibition of bacterial adherence
  inhibition at 10000 µg/mL: 86%
[6]
  effect of section pretreatment on bacterial binding: did not affect bacterial binding
[7]
  BabA-Le^b binding after incubation of bacteria: inactivated
[8]; 10 mg/mL NAC on sections with bound bacteria
  bacterial detachment: undetectable
[8]; 20 mg/mL NAC on sections with bound bacteria
  bacterial detachment: 50%
[8]; 200 mg/mL NAC on sections with bound bacteria
  bacterial detachment: over 90%

## Le^b hexasaccharide
[9]
  fold loss in monovalent binding affinity: ~15 fold
[2]; A730 versus 17875 BabA
  fold loss in monovalent binding affinity: ~20 fold
BabA^AD;DL1-S831 [3]; Figures 7B and S7A
  Le^b binding of S831 DL1 graft: active
BabA
  fold stronger binding to Le^b versus type 1 H neoglycoconjugates: about 2 fold
full-length BabA
  association rate constant ka: 610000 ± 140000 M⁻¹ s⁻¹
full-length BabA; full-length protein
  Kd: 0.00039 µM
BabA^AD;DL1-S831 [10]
  suppression of binding to Le^b-coated SPR chip by soluble glycan: suppressed

B1: Nb-ER14 (VHH)
VHH: QVQLQESGGGLVQPGGSLRLSCAASGSIYSLIAMGWYRQAPGKEHELVATISSGSTTYYADSVKGRFTISRDNAKNTLYLQMNSLKPEDTAMYYCAAYSDRLTDCSNCEADYWGQGTQVTVS
[11]
  binding result: binds

B2: Nb-ER19 (VHH)
VHH: QVQLQESGGGLVQPGGSLRLSCAASGSIFSGNVMGWYRQAPGKLREWVAAITPQGVPNYADSVKGRFTISRDNAKNMLYLQMSSLKPEDTALYYCNRLPNYRSWGQGTQVTVSS
[11]
  binding result: binds
